Results from ChEMBL document CHEMBL1159121, “Synthesis, in vitro structure-activity relationship, and in vivo studies of 2-arylthiazolidine-4-carboxylic acid amides as anticancer agents” (Bioorg Med Chem, 2010).
Activity calls are given as the source filed them. The calls are words filed in the database; no cut-off is given here.

Columns and labels:
[1] = Antiproliferative activity against mouse B16-F1 cells after 48 hrs by SRB assay; type: functional, cell-based; conditions: B16-F1, 48 h
How it was run: (§1)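 Melanoma lines and control fibroblasts grown at 37 °C, 5% CO2, then exposed to a wide concentration range for 48 h in round-bottom 96-well plates. Fixed with 10% TCA, stained with SRB, protein read at 560 nm. IC50 (50% growth inhibition versus untreated) obtained by nonlinear regression.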

[2] = system: A-375; experiment: Antiproliferative activity against human A375 cells after 48 hrs by SRB assay; type: functional, cell-based; conditions: A-375, 48 h; how it was run: as §1
[3] = Antiproliferative activity against human WM164 cells after 48 hrs by SRB assay; type: functional, cell-based; conditions: WM164, 48 h; how it was run: as §1
[4] = Cytotoxicity against human fibroblasts after 48 hrs by SRB assay; type: cell-based; conditions: Fibroblast; how it was run: as §1
[5] = Selectivity ratio of IC50 for human fibroblasts to IC50 for human melanoma cells; type: ADME; conditions: human fibroblasts and human melanoma cells, read-out: Ratio IC50
[6] = system: DU-145; experiment: Antiproliferative activity against human DU145 cells after 96 hrs by SRB assay; type: functional, cell-based; conditions: DU-145, 96 h
How it was run: (§2)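 Prostate lines in RPMI1640/10% FBS; RH7777 in DMEM/10% FBS. Cells TCA-fixed, stained with 0.4% SRB, absorbance read at 540 nm. IC50 from nonlinear regression of % survival against concentration.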

[7] = system: PC-3; experiment: Antiproliferative activity against human PC3 cells after 96 hrs by SRB assay; type: functional, cell-based; conditions: PC-3, 96 h
[8] = system: RH7777; experiment: Cytotoxicity against rat RH7777 cells after 96 hrs by SRB assay; type: cell-based; conditions: RH7777, 96 h; how it was run: as §2
[9] = system: RH7777; experiment: Selectivity ratio of IC50 for rat RH7777 cells to IC50 for human prostate cancer cells
How it was run: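 Ratio of RH7777 IC50 to the mean IC50 over four prostate lines (DU 145, PC-3, LNCaP, PPC-1). Prostate lines grown in RPMI1640/10% FBS and RH7777 in DMEM/10% FBS. Read by SRB (0.4%) at 540 nm; IC50 by nonlinear regression.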

[10] = system: LNCaP; experiment: Antiproliferative activity against human LNCAP cells after 96 hrs by SRB assay; type: functional, cell-based; how it was run: as §2
[11] = system: PPC-1; experiment: Antiproliferative activity against human PPC1 cells after 96 hrs by SRB assay; type: functional, cell-based; conditions: PPC-1, 96 h; how it was run: as §2
[12] = system: A-375; experiment: Cell cycle arrest in human A375 cells by assessed as increase in accumulation at subG1 phase […] by flow cytometry; type: functional, cell-based
[13] = system: LNCaP; experiment: Cell cycle arrest in human LNCAP cells by assessed as increase in accumulation at subG1 phase […] by flow cytometry; type: functional, cell-based
[14] = molecular target: T1, Lysophosphatidic acid receptor 1 (Homo sapiens, UniProt Q92633); experiment: Agonist activity at LPA1 expressed in human chem1 cells assessed as intracellular calcium mobilization by FLIPR assay; type: functional, cell-based
T1 sequence (Q92633 whole entry): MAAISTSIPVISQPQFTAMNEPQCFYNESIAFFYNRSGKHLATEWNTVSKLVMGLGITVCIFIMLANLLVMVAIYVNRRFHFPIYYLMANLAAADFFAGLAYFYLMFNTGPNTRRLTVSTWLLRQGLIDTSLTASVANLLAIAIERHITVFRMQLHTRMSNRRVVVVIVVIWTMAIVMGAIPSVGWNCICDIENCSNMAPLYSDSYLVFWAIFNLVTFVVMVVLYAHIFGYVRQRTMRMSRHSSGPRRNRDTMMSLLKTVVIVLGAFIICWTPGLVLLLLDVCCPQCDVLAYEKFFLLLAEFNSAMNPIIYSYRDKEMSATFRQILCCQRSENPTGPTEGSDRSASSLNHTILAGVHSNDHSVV
How it was run: (§3)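 Chem-1 cells stably transfected with LPA1, LPA3 or LPA5, kept in DMEM/10% FBS; Fluo-4 NW loaded. Compound added as an eight-point fourfold serial dilution (top 10 μM), then incubated 10 min at 25 °C. Ca2+ flux read for 180 s on FLIPR, expressed as percentage activation.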

[15] = molecular target: T2, Lysophosphatidic acid receptor 3 (Homo sapiens) (UniProt Q9UBY5); experiment: Agonist activity at LPA3 expressed in human chem1 cells assessed as intracellular calcium mobilization by FLIPR assay; type: functional, cell-based; how it was run: as §3
T2 sequence (whole entry): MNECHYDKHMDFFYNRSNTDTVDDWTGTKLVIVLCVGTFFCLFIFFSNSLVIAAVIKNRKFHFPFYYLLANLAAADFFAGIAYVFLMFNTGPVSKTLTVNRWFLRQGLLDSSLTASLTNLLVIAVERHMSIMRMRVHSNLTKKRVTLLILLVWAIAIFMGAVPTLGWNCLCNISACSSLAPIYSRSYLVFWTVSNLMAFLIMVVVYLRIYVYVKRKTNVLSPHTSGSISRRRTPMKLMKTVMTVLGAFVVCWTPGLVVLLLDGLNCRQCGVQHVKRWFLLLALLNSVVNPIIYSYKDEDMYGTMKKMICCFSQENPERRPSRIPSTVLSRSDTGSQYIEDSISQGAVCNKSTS

[16] = molecular target: Lysophosphatidic acid receptor 5 (Homo sapiens) (UniProt Q9H1C0); experiment: Agonist activity at LPA5 expressed in human chem1 cells assessed as intracellular calcium mobilization by FLIPR assay; type: functional, cell-based; how it was run: as §3
Chain of Lysophosphatidic acid receptor 5 (Homo sapiens) (Q9H1C0 whole entry): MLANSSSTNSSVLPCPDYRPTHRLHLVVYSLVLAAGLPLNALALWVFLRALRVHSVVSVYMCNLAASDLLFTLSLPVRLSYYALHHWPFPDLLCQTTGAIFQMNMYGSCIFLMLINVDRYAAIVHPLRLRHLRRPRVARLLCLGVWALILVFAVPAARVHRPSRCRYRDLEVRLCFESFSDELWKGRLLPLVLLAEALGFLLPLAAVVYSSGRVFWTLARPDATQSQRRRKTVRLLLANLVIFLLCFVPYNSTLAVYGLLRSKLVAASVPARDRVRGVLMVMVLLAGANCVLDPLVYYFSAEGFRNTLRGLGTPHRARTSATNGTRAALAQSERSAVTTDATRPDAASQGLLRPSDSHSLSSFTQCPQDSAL

[17] = molecular target: T1, Lysophosphatidic acid receptor 1; experiment: Antagonist activity at LPA1 expressed in human chem1 cells assessed as effect on intracellular calcium mobilization by FLIPR assay; type: functional, cell-based
How it was run: (§4)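 LPA1-, LPA3- or LPA5-transfected Chem-1 cells, Fluo-4 NW loaded, preincubated 10 min at 25 °C with compound. Dilution series was eight-point, fourfold, top final concentration 10 μM. […] FLIPR Ca2+ signal read for 180 s, percentage inhibition calculated; 50% inhibition was taken as antagonism.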

[18] = molecular target: T2, Lysophosphatidic acid receptor 3 (Homo sapiens); experiment: Antagonist activity at LPA3 expressed in human chem1 cells assessed as effect on intracellular calcium mobilization by FLIPR assay; type: functional, cell-based; how it was run: as §4
[19] = molecular target: Lysophosphatidic acid receptor 5 (Homo sapiens) (UniProt Q9H1C0); experiment: Antagonist activity at LPA5 expressed in human chem1 cells assessed as effect on intracellular calcium mobilization by FLIPR assay; type: functional, cell-based; how it was run: as §4
[20] = system: A-375; experiment: Inhibition of human A375 cells colony formation at 2 uM after 7 days by colony-formation assay; type: functional, cell-based
[21] = system: A-375; experiment: Inhibition of human A375 cells colony formation at 20 uM after 7 days by colony-formation assay; type: functional
[22] = system: A-375; experiment: Inhibition of human A375 cells colony formation at 100 uM after 7 days by colony-formation assay; type: functional, cell-based

SMILES | IC50 [2] | IC50 [6] | IC50 [7] | IC50 [10] | IC50 [1] | IC50 [3] | IC50 [4] | selectivity ratio [5] | IC50 [8] | Ratio IC50 [9] | IC50 [11] | other results
CC(=O)Nc1ccc(C2N[C@H](C(=O)Nc3ccc(-c4ccccc4)cc3)CS2)cc1 (mixture of isomers) | 6.2 µM | 5 µM | 7.6 µM | 3.5 µM | 5.7 µM | 4.1 µM | 33.4 µM | 6.3 | 9.5 µM | 2 | 2.9 µM | –
CCCCCCCCCCCCCCCCNC[C@@H]1CSC(c2ccc(NC(C)=O)cc2)N1 (mixture of isomers) | 14.4 µM | 4.7 µM | 4.5 µM | 4.7 µM | 11.9 µM | 3.2 µM | 84.5 µM | 8.6 | 7.9 µM | 1.9 | 2.4 µM | –
CCCCCCCCCCCCCCCCNC(=O)[C@@H]1CSC(c2ccc(NC(C)=O)cc2)N1C(C)=O (mixture of isomers) | 12.6 µM | 14.9 µM | 9 µM | 10.6 µM | 15 µM | 20.4 µM | 57.7 µM | 3.6 | 13 µM | 1.3 | 6.8 µM | –
CCCCCCCCCCCCCCCCCCNC(=O)[C@@H]1CSC(c2cc(OC)c(OC)c(OC)c2)N1 (mixture of isomers) | 4.6 µM | 4.1 µM | 4.9 µM | 1.6 µM | 5.9 µM | 3 µM | 4.7 µM | 1 | 14 µM | 4.8 | 1 µM | –
CCCCCCCC/C=C\CCCCCCCC(=O)OC[C@@H](O)COP(=O)(O)O [LYSOPHOSPHATIDIC ACID] | – | – | – | – | – | – | – | – | – | – | – | EC50 [14]: 0.031 µM
CCCCCCCCCCCCCCCCCCNC(=O)[C@@H]1CSC(c2ccc(OC)c(OC)c2)N1 (mixture of isomers) | 6.9 µM | 5.5 µM | 4.1 µM | 2.4 µM | 14.3 µM | 2.7 µM | 20.3 µM | 2.5 | 11.8 µM | 3.7 | 0.9 µM | –
Cc1noc(-c2ccc(CSCCC(=O)O)cc2)c1NC(=O)OC(C)c1ccccc1Cl (centres undefined) | – | – | – | – | – | – | – | – | – | – | – | Activity [14]: inactive; Activity [15]: inactive; Activity [16]: inactive; IC50 [17]: 0.046 µM
CCCCCCCCCCCCCCCCNC(=O)[C@@H]1CSC(c2ccc(NC(=O)CCl)cc2)N1 (mixture of isomers) | 20.4 µM | 0.7 µM | 0.9 µM | 2 µM | 93.3 µM | 5.7 µM | 25.4 µM | 0.6 | 9.4 µM | 9.4 | 0.4 µM | –

Further lines, with some results ahead:

IC50 [2] | IC50 [6] | IC50 [7] | IC50 [10] | SMILES | IC50 [1] | IC50 [3] | IC50 [4] | selectivity ratio [5] | IC50 [8] | Ratio IC50 [9] | IC50 [11] | other results
2.4 µM | 1.2 µM | 1.5 µM | 0.7 µM | CCCCCCCCC/C=C\CCCCCCCNC(=O)[C@@H]1CSC(c2cc(OC)c(OC)c(OC)c2)N1 (mixture of isomers) | 4.7 µM | 1.3 µM | 4.8 µM | 1.7 | 8.4 µM | 8.6 | 0.5 µM | –
1.8 µM | 3.2 µM | 6 µM | 1.4 µM | CCCCCCCCCCCCCCCCNC(=O)[C@@H]1CSC(c2ccc(N(C)C)cc2)N1 (mixture of isomers) | 6.7 µM | 1.5 µM | 21 µM | 6.3 | 10 µM | 3.6 | 0.4 µM | –
1.8 µM | 1.1 µM | 1 µM | 0.5 µM | CCCCCCCCCCCCCCCCNC(=O)[C@@H]1CSC(c2cccc(OC)c2)N1 (mixture of isomers) | 3 µM | 1.2 µM | 2.5 µM | 1.3 | 3.6 µM | 5.1 | 0.2 µM | –
2.7 µM | 1.8 µM | 2.1 µM | 2 µM | CCCCCCCCC#CCCCCCCCCCNC(=O)[C@@H]1CSC(c2ccc(NC(C)=O)cc2)N1 (mixture of isomers) | 1.6 µM | 1.3 µM | 7 µM | 3.8 | 6.6 µM | 4 | 0.7 µM | –
1.4 µM | – | – | – | CCCCCCCCCCCCCCCCNC(=O)[C@@H]1CSC(c2cc(OC)c(OC)c(OC)c2)N1 (mixture of isomers) | 1.6 µM | 0.7 µM | 2.4 µM | 2 | – | – | – | Activity [12]: Dose-dependent effect; Activity [13]: Dose-dependent effect; Activity [14]: inactive; Activity [15]: inactive; Activity [16]: inactive; Activity [17]: inactive; Activity [18]: inactive; Activity [19]: inactive; Activity [20]: Active; Activity [21]: Active; Activity [22]: Active
1.9 µM | 2.4 µM | 2.5 µM | 1.8 µM | CCCCCC/C=C\CCCCCCCCNC(=O)[C@@H]1CSC(c2ccc(NC(C)=O)cc2)N1 (mixture of isomers) | 2.1 µM | 2 µM | 14 µM | 7 | 7.6 µM | 3.9 | 1.1 µM | –
1.8 µM | 0.9 µM | 1.2 µM | 0.6 µM | CCCCCCCCC/C=C/CCCCCCCNC(=O)[C@@H]1CSC(c2cc(OC)c(OC)c(OC)c2)N1 (mixture of isomers) | 3.2 µM | 1.1 µM | 4 µM | 2 | 6.8 µM | 9.1 | 0.3 µM | –
3 µM | 6.5 µM | 7.4 µM | 3.6 µM | CCCCCCCCCCCCCCCCNC(=O)[C@@H]1CSC(c2ccccc2OC)N1 (mixture of isomers) | 4.3 µM | 2.4 µM | 7.2 µM | 2.2 | 17.2 µM | 3.6 | 1.7 µM | –
